Activity calls are given as the source filed them. The calls are words filed in the database; no cut-off is given here.
Experiments:
[1] = molecular target: T1, Tyrosine-protein kinase BTK (Homo sapiens, UniProt Q06187); assay: Inhibition of BTK (unknown origin)
[2] = molecular target: T2, Tyrosine-protein kinase JAK3 (Homo sapiens, UniProt P52333); assay: Inhibition of JAK3 (unknown origin)
T2 sequence (P52333 whole entry): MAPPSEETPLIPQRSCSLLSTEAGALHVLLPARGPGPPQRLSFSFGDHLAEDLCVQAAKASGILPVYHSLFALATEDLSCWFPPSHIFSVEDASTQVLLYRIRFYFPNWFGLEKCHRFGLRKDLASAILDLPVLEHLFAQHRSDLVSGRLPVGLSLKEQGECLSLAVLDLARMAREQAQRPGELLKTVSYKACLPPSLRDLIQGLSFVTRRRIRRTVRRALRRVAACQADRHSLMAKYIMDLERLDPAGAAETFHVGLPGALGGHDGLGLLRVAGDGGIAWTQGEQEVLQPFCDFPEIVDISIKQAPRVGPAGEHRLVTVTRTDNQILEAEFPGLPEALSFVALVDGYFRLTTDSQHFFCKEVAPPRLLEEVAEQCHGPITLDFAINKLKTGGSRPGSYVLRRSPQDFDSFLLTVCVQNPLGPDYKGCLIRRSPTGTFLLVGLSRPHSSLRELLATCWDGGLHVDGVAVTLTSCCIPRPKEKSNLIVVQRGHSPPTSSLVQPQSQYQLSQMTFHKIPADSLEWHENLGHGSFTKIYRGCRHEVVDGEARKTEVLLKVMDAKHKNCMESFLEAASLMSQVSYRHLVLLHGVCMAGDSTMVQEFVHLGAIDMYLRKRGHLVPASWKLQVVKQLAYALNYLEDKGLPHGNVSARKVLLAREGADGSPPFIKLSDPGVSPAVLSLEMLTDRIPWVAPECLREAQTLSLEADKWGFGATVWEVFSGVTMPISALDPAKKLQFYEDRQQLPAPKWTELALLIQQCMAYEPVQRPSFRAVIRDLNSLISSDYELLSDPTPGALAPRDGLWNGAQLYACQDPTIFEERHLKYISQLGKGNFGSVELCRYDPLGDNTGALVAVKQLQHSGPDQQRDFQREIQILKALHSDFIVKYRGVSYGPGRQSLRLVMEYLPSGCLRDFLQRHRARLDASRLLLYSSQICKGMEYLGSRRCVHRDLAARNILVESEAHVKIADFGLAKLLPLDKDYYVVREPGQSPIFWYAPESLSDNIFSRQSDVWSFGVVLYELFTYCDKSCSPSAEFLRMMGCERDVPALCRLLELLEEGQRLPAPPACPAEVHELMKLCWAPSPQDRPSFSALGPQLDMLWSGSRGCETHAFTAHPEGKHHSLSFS

[3] = molecular target: Epidermal growth factor receptor (Homo sapiens, UniProt P00533); assay: Inhibition of EGFR (unknown origin)
[4] = Cytotoxicity against human NHBE cells assessed as reduction in cell viability by CCK8 assay; type: cell-based
Method in brief: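 Human bronchial epithelial (HBE) cells were tested for growth inhibition by CCK-8 assay. IC50 values are means of three separate experiments.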

[5] = molecular target: T1, Tyrosine-protein kinase BTK; assay: Inhibition of BTK (unknown origin) by ADP-Glo kinase assay
Method in brief: (§1)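 ADP-Glo luminescent assay run at compound concentrations of 0.1, 1, 10, 100 and 1000 nM. The kinase reaction ran in 1× kinase buffer for 60 min at room temperature. ADP-Glo reagent was then added to stop the reaction and deplete ATP (40 min, RT), followed by detection reagent (30 min, RT) and a luminescence read. IC50s came from curve fitting; means of three experiments.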

[6] = molecular target: T2, Tyrosine-protein kinase JAK3; assay: Inhibition of recombinant human N-terminal GST-tagged JAK3 (781 to end residues) expressed in baculovirus infected Sf9 cells using poly (Glu,Tyr) 4:1 as substrate incubated for 60 mins in presence of ATP by ADP-Glo kinase assay; method in brief: as §1
[7] = tested on: Mus musculus; assay: Antifibrotic activity against bleomycin-induced pulmonary fibrosis C57BL/6J mouse model assessed as reduction in air-sacculitis at 30 to 60 mg/kg, po administered via gavage qd for 14 days at 3 days post bleomycin challenge by hematoxylin and eosin staining based light microscopic analysis; type: functional, organism-based
Method in brief: (§2)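 Intratracheal bleomycin (33 μg) was given to female C57BL/6J mice. Oral gavage started 3 days later and continued once daily for 14 days, with 1.4% DMSO saline as vehicle; n=8. Lungs were formalin-fixed for 24 h and paraffin-embedded. 5 μm sections were H&E-stained and examined by light microscopy at 200×.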

[8] = tested on: Mus musculus; assay: Antifibrotic activity against po dosed bleomycin-induced pulmonary fibrosis C57BL/6J mouse model assessed as reduction in alveolar septal swelling administered via gavage qd for 14 days at 3 days post bleomycin challenge by hematoxylin and eosin staining based light microscopic analysis; type: functional, organism-based; method in brief: as §2
[9] = tested on: Mus musculus; assay: Antifibrotic activity against bleomycin-induced pulmonary fibrosis C57BL/6J mouse model assessed as reduction in lung coefficient at 30 to 60 mg/kg, po administered via gavage qd for 14 days at 3 days post bleomycin challenge; type: functional, organism-based
Method in brief: (§3)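 Bleomycin was given intratracheally (33 μg) to female C57BL/6J mice, 5‒6 weeks old. Daily oral gavage followed for 14 days from day 3, with 1.4% DMSO saline vehicle; n=8 per group. Fresh lungs were weighed and lung index was calculated as lung weight/body weight × 100.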

[10] = tested on: Mus musculus; assay: Antifibrotic activity against bleomycin-induced pulmonary fibrosis C57BL/6J mouse model assessed as reduction in alveolar septal swelling at 30 to 60 mg/kg, po administered via gavage qd for 14 days at 3 days post bleomycin challenge by hematoxylin and eosin staining based light microscopic analysis; type: functional, organism-based; method in brief: as §2
[11] = tested on: Mus musculus; assay: Antifibrotic activity against bleomycin-induced pulmonary fibrosis C57BL/6J mouse model assessed as reduction in oxidative stress by measuring reduction in MDA level in plasma at 60 mg/kg, po administered via gavage qd for 14 days at 3 days post bleomycin challenge; type: functional, organism-based
Method in brief: (§4)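 After 33 μg intratracheal bleomycin, female C57BL/6J mice were gavaged once daily for 14 days from day 3 (vehicle saline, 1.4% DMSO; n=8). MDA was measured in heparinized plasma with a kit by absorbance at 532 nm; mean ± SEM.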

[12] = tested on: Mus musculus; assay: Antifibrotic activity against bleomycin-induced pulmonary fibrosis C57BL/6J mouse model assessed as reduction in IL17A expression in plasma at 30 to 60 mg/kg, po administered via gavage qd for 14 days at 3 days post bleomycin challenge by FACSCalibur flow cytometry; type: functional, organism-based
Method in brief: (§5)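 Female C57BL/6J mice (5‒6 weeks, 20‒25 g) were given 33 μg bleomycin intratracheally in saline under isoflurane. From day 3 they received oral gavage once daily for 14 days, with saline containing 1.4% DMSO as vehicle; n=8 per group. Vena cava blood was heparinized and spun at 3000 rpm for 10 min, and plasma was stored at −20 °C. IL-6, IL-17A and TNF-α were measured by flow cytometry; mean ± SEM.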

[13] = tested on: Mus musculus; assay: Antifibrotic activity against bleomycin-induced pulmonary fibrosis C57BL/6J mouse model assessed as reduction in IL6 expression in plasma at 30 to 60 mg/kg, po administered via gavage qd for 14 days at 3 days post bleomycin challenge by FACSCalibur flow cytometry; type: functional, organism-based; method in brief: as §5
[14] = tested on: Mus musculus; assay: Antifibrotic activity against bleomycin-induced pulmonary fibrosis C57BL/6J mouse model assessed as reduction in collagen deposition by measuring hydroxyproline content in lungs at 60 mg/kg, po administered via gavage qd for 14 days at 3 days post bleomycin challenge by hydroxyproline assay; type: functional, organism-based
Method in brief: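 Bleomycin model in female C57BL/6J mice: 33 μg intratracheal, then daily oral dosing for 14 days beginning on day 3, vehicle saline with 1.4% DMSO, n=8. Lungs were perfused with saline and lavaged with PBS/1 mM EDTA. The left lobe was assayed for hydroxyproline with a kit by absorbance at 550 nm; mean ± SEM.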

[15] = tested on: Mus musculus; assay: Antifibrotic activity against bleomycin-induced pulmonary fibrosis C57BL/6J mouse model assessed as reduction in TNF-alpha expression in plasma at 30 to 60 mg/kg, po administered via gavage qd for 14 days at 3 days post bleomycin challenge by FACSCalibur flow cytometry; type: functional, organism-based; method in brief: as §5
[16] = tested on: Mus musculus; assay: Antifibrotic activity against bleomycin-induced pulmonary fibrosis C57BL/6J mouse model assessed as reduction in collagen deposition in lungs at 60 mg/kg, po administered via gavage qd for 14 days at 3 days post bleomycin challenge by Masson's Trichrome staining analysis; type: functional, organism-based
Method in brief: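 Female C57BL/6J mice received 33 μg intratracheal bleomycin, then once-daily gavage for 14 days from day 3 (1.4% DMSO saline vehicle; n=8). Lungs were fixed in formalin for 24 h and paraffin-embedded. 5 μm sections were stained with Masson's trichrome and viewed by light microscopy at 200×.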

[17] = tested on: Mus musculus; assay: Antifibrotic activity against bleomycin-induced pulmonary fibrosis C57BL/6J mouse model assessed as reduction in oxidative stress by measuring reduction in MDA level in plasma at 120 mg/kg, po administered via gavage qd for 14 days at 3 days post bleomycin challenge; type: functional, organism-based; method in brief: as §4
[18] = tested on: Mus musculus; assay: Antifibrotic activity against bleomycin-induced pulmonary fibrosis C57BL/6J mouse model assessed as reduction in lung coefficient at 120 mg/kg, po administered via gavage qd for 14 days at 3 days post bleomycin challenge; type: functional, organism-based; method in brief: as §3
[19] = tested on: Mus musculus; assay: Antifibrotic activity against bleomycin-induced pulmonary fibrosis C57BL/6J mouse model assessed as reduction in IL17A expression in plasma at 120 mg/kg, po administered via gavage qd for 14 days at 3 days post bleomycin challenge by FACSCalibur flow cytometry; type: functional, organism-based; method in brief: as §5
[20] = tested on: Mus musculus; assay: Antifibrotic activity against bleomycin-induced pulmonary fibrosis C57BL/6J mouse model assessed as reduction in IL6 expression in plasma at 120 mg/kg, po administered via gavage qd for 14 days at 3 days post bleomycin challenge by FACSCalibur flow cytometry; type: functional, organism-based; method in brief: as §5
[21] = tested on: Mus musculus; assay: Antifibrotic activity against bleomycin-induced pulmonary fibrosis C57BL/6J mouse model assessed as reduction in alveolar septal swelling at 120 mg/kg, po administered via gavage qd for 14 days at 3 days post bleomycin challenge by hematoxylin and eosin staining based light microscopic analysis; type: functional, organism-based; method in brief: as §2
[22] = tested on: Mus musculus; assay: Antifibrotic activity against bleomycin-induced pulmonary fibrosis C57BL/6J mouse model assessed as reduction in TNF-alpha expression in plasma at 120 mg/kg, po administered via gavage qd for 14 days at 3 days post bleomycin challenge by FACSCalibur flow cytometry; type: functional, organism-based; method in brief: as §5

T1 sequence (Q06187 whole entry): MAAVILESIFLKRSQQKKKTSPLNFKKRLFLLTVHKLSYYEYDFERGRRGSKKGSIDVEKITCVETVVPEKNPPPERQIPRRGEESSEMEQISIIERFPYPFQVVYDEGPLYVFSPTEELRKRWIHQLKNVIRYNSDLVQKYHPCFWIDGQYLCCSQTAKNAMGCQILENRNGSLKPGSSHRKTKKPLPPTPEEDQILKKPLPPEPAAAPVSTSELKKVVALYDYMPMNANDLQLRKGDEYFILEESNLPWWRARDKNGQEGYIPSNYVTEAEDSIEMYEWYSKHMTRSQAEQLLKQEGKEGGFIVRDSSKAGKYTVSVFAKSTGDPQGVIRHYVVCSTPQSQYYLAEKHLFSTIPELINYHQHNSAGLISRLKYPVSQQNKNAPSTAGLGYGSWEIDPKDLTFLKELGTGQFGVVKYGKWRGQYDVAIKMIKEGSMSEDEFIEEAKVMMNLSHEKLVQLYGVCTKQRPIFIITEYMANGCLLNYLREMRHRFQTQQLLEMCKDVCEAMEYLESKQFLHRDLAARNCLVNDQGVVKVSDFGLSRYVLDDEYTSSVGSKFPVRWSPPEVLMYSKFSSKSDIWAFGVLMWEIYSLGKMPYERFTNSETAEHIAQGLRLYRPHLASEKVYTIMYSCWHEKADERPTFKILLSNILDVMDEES
Chain of Epidermal growth factor receptor (P00533 whole entry): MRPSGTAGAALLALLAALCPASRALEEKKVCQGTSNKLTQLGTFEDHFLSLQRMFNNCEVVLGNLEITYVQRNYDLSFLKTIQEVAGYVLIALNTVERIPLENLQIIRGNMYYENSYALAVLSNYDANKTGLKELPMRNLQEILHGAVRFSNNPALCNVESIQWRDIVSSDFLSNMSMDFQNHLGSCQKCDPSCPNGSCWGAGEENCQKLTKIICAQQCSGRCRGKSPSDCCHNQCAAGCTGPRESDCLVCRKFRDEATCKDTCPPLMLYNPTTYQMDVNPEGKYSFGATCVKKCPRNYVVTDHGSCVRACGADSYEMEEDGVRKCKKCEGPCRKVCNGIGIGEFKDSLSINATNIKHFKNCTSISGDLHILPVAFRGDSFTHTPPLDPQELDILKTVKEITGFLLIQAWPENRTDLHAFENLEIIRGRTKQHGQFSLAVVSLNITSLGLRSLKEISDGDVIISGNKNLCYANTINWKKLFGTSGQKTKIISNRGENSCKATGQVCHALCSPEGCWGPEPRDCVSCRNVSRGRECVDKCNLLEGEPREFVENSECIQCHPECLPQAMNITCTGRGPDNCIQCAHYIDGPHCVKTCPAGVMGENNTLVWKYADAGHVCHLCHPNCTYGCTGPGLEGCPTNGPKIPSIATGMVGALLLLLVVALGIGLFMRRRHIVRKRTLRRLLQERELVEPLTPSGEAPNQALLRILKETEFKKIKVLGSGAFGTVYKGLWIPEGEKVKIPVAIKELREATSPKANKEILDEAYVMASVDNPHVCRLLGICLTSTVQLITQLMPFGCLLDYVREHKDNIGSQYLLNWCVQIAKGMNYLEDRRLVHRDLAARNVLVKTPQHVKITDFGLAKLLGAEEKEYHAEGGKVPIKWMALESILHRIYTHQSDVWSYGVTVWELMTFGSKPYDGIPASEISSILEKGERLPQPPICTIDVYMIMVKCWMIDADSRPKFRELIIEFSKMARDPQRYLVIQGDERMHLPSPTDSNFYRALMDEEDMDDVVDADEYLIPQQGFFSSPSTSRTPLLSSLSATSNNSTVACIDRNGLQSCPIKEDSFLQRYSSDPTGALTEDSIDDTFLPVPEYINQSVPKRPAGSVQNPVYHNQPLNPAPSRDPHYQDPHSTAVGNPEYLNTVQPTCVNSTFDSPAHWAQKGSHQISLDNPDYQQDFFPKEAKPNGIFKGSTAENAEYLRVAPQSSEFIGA

SMILES: C=CC(=O)Nc1cccc(Nc2nc(Nc3ccc(NC(=O)CN4CCOCC4)cc3)ncc2Cl)c1
- IC50 [1]: < 10 nM
- IC50 [2]: < 10 nM
- IC50 [3]: < 10 nM

SMILES: C=CC(=O)Nc1cccc(Oc2nc(Nc3ccc(OCCN4CCOCC4)cc3)nc3ccsc23)c1
- IC50 [4]: 23.3 µM
- IC50 [5]: > 100 nM
- IC50 [6]: 90.8 nM

SMILES: C=CC(=O)Nc1cccc(Oc2nc(Nc3ccc(CN4CCOCC4)cc3)nc3ccsc23)c1
- IC50 [4]: 12.8 µM
- IC50 [5]: > 100 nM
- IC50 [6]: 85.3 nM

SMILES: C=CC(=O)Nc1cccc(Oc2nc(Nc3ccc(OCCCN4CCOCC4)c(Cl)c3)nc3ccsc23)c1
- Activity [7]: Active
- IC50 [4]: 39 µM
- IC50 [5]: ≥ 62.4 nM
- Activity [8]: Dose-dependent effect
- Activity [9]: Active
- Activity [10]: Active
- IC50 [6]: 1.38 nM
- Activity [11]: Active
- Activity [12]: Active
- Activity [13]: Active
- Activity [14]: Active
- Activity [15]: Active
- Activity [16]: Active

SMILES: Cc1ccc(=O)n(-c2ccccc2)c1
- Activity [17]: Active
- Activity [18]: Active
- Activity [19]: Active
- Activity [20]: Active
- Activity [21]: Active
- Activity [22]: Active

SMILES: C=CC(=O)Nc1cccc(Nc2nc(Nc3ccc(OCCOC)cc3)ncc2F)c1 [SPEBRUTINIB]
- IC50 [6]: 66.5 nM

— ChEMBL document CHEMBL4613238, “Synthesis and biological activity of thieno[3,2-d]pyrimidines as potent JAK3 inhibitors for the treatment of idiopathic pulmonary fibrosis” (Bioorg Med Chem, 2020)
